Test results published in ChEMBL document CHEMBL1921718, “Structure-activity relationships in toll-like receptor 2-agonists leading to simplified monoacyl lipopeptides” (J Med Chem, 2011).
pEC50: −log10 of the molar value. Calls of active or inactive are those of the source. The calls are words filed in the database; no cut-off is given here.

Tests used:
[1] = molecular target: Toll-like receptor 2 (Homo sapiens, UniProt O60603); experiment: Agonist activity at human TLR2 expressed in HEK293 cells assessed as NF-kappaB induction measured soluble alkaline phosphatase after 12 hrs by spectrophotometric analysis; type: functional, cell-based
Chain of Toll-like receptor 2 (O60603 whole entry): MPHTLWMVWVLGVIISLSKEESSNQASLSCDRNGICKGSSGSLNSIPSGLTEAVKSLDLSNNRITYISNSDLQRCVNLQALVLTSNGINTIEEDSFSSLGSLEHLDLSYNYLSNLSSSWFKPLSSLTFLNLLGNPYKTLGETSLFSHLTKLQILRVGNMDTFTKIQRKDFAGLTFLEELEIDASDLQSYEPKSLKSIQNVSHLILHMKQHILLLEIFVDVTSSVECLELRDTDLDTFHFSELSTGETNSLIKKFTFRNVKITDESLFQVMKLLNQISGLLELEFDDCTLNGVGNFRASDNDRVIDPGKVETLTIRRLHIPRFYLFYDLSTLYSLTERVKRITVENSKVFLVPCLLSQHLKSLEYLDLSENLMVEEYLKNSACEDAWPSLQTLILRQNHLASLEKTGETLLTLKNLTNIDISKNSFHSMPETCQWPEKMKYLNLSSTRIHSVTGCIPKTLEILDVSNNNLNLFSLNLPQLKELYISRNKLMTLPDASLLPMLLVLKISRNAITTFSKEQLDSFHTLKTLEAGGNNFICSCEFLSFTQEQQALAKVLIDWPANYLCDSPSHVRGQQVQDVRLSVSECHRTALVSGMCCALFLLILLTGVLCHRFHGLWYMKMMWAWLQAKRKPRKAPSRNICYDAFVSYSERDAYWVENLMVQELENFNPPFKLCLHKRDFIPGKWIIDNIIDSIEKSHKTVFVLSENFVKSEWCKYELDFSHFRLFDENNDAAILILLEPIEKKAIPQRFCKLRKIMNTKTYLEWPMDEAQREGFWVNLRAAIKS
Summary of the method: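 HEK-Blue cells (HEK293 stably transfected with human TLR2 and NF-κB-driven secreted alkaline phosphatase) kept in selection medium with zeocin and normocin; seeded ~10^5 cells/mL, grown to confluency, then stimulated 12 h with serially diluted compounds. Supernatant sAP read spectrophotometrically at 620 nm using an alkaline phosphatase-specific chromogen in the detection medium.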

[2] = Aqueous solubility of the compound; type: physicochemical; settings: buffer
[3] = Upregulation of CD11b expression in human […] by flow cytometric analysis; type: functional, cell-based
Summary of the method: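 Fresh heparinized or anticoagulated human whole blood from healthy adults, incubated with graded compound dilutions 1 h at 37 °C, with saline negative controls. Kept on ice 15 min, then stained with anti-CD11b on ice 30 min so only surface CD11b was labelled. Red cells lysed and leukocytes fixed in one step; PE single-colour flow cytometry on 20,000 gated events.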

[4] = Upregulation of p38 MAPK expression in […] […] by flow cytometric analysis; type: functional, cell-based; settings: Homo sapiens
Summary of the method: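 Heparinized fresh human whole blood exposed to graded compound concentrations in saline for 15 min at 37 °C. Red cells lysed and leukocytes fixed in one step, then permeabilized in ice-cold methanol 30 min. Stained with PE anti-phospho-p38MAPK (pT180/pY182, α/β/γ/δ isoforms). Single-colour PE flow cytometry on 20,000 gated events.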

| Structure (SMILES) | pEC50 [1] | further results |
| --- | --- | --- |
| CCCCCCCCCCCCCCCCCC(=O)OC[C@H](CSC[C@H](N)C(=O)N[C@@H](CO)C(=O)O)OC(=O)CCCCCCCCCCCCCCCCC | 8.83 | – |
| CC/C=C\C/C=C\C/C=C\CCCCCCCC(=O)OC[C@H](CSC[C@H](N)C(=O)NCC(=O)OC(C)C)OC(=O)CCCCCCC/C=C\C/C=C\C/C=C\CC | 9.06 | – |
| CCCCCCCCCCCCCCCC(=O)O[C@H](COC(=O)CNCCCOCCOCCOCCCN)CSC[C@H](N)C(=O)N[C@@H](CO)C(=O)O | 8.81 | solubility [2]: soluble |
| CCCCCCCCCCCCCCCC(=O)OC[C@H](C[Se]C[C@H](N)C(=O)N[C@@H](CO)C(=O)OC)OC(=O)CCCCCCCCCCCCCCC | 9.59 | – |
| CCCCCCCCCCCCCCCC(=O)OC[C@H](CSC[C@H](NC(=O)CC[C@H](N)C(=O)O)C(=O)NCC(=O)OC(C)C)OC(=O)CCCCCCCCCCCCCCC | < 6.00 | – |
| CCCCCCCCCCCCCCCC(=O)OC[C@H](CSCCC(=O)N[C@@H](CO)C(=O)OC)OC(=O)CCCCCCCCCCCCCCC | < 6.00 | – |
| CCCCCCCCCCCCCCCC(=O)O[C@H](COC(=O)CNCCCOCCOCCOCC)CSC[C@H](N)C(=O)N[C@@H](CO)C(=O)O | 8.68 | solubility [2]: soluble |
| CCCCC/C=C\C/C=C\CCCCCCCC(=O)OC[C@H](CSC[C@H](N)C(=O)NCC(=O)OC(C)C)OC(=O)CCCCCCC/C=C\C/C=C\CCCCC | 9.00 | – |
| CCCCCCCCCCCCCCCC(=O)OC[C@H](CSC(C)(C)[C@@H](N)C(=O)N[C@@H](CO)C(=O)OC)OC(=O)CCCCCCCCCCCCCCC | < 6.00 | – |
| CCCCCCCCCCCCCC(=O)OC[C@H](CSC[C@H](N)C(=O)N[C@@H](CO)C(=O)O)OC(=O)CCCCCCCCCCCCC | 9.25 | – |
| CCCCCCCCCCCCCCCC(=O)OC[C@H](CSCC[C@H](N)C(=O)N[C@@H](CO)C(=O)O)OC(=O)CCCCCCCCCCCCCCC | < 6.00 | – |
| CCCCCCCCCCCCCCCC(=O)OC[C@H](CSC(C)(C)[C@H](N)C(=O)N[C@@H](CO)C(=O)O)OC(=O)CCCCCCCCCCCCCCC | < 6.00 | – |
| CCCCCCCCCCCCCCCC(=O)OC[C@H](CSC[C@H](N)C(=O)NCC(=O)OC(C)C)OC(=O)CCCCCCCCCCCCCCC | 9.35 | – |
| CCCCCCCCCCCCCCCC(=O)O[C@H](COC(=O)CNCCCNCCCCNCCCN)CSC[C@H](N)C(=O)N[C@@H](CO)C(=O)O | 8.49 | solubility [2]: soluble |
| CCCCCCCCCCCCCCCC(=O)OCC(CSC[C@H](N)C(=O)N[C@@H](CO)C(=O)O)OC(=O)CCCCCCCCCCCCCCC (mixture of isomers) | – | Activity [3]: Active; Activity [4]: Active |
| CCOCCOCCOCCCNCC(=O)OC[C@H](CSC[C@H](N)C(=O)N[C@@H](CO)C(=O)O)OC(=O)CNCCCOCCOCCOCC | < 6.00 | – |

The next lines start with results.

| pEC50 [1] | Structure (SMILES) | further results |
| --- | --- | --- |
| < 6.00 | CCCCCCCCCCCCCCCC(=O)OCCCSC[C@H](N)C(=O)N[C@@H](CO)C(=O)OC | – |
| < 6.00 | CCCCCCCCCCCCCCCCOC(=O)CSC[C@H](N)C(=O)N[C@@H](CO)C(=O)OC | – |
| < 6.00 | CCCCCCCCCCCCCCCCOC(=O)CCSC[C@H](N)C(=O)N[C@@H](CO)C(=O)OC | – |
| 8.71 | CCCCCCCCCCCCCCCC(=O)OC[C@@H](O)CSC[C@H](N)C(=O)N[C@@H](CO)C(=O)O | – |
| 8.73 | CCCCCCCCCCCCCCCC(=O)O[C@H](CO)CSC[C@H](N)C(=O)N[C@@H](CO)C(=O)O | – |
| 8.19 | CCCCCCCCCCCC(=O)OC[C@H](CSC[C@H](N)C(=O)N[C@@H](CO)C(=O)O)OC(=O)CCCCCCCCCCC | – |
| 8.35 | CCCCCCCCCCCCCCCC(=O)OCCSC[C@H](N)C(=O)N[C@@H](CO)C(=O)OC | Activity [3]: Active; Activity [4]: Active |
